# Results: PubChem BioAssay
# The source made the active and inactive calls.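 Rule for the calls, unless noted: active = compounds giving at least 50% inhibition in the cell-based MKP-3 phosphatase rescue imaging test; inactive = the rest.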
# Experiments:
# [1] = inhibitors of TNFa-induced NFkB p65 translocation, primary screen, imaging, HUVEC, MLSMR starter and 10KST1 sets (AID 438;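 active = inhibition above 20% together with a positive visual image hit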;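 note: compound added about 3h40 before a 20 min TNFalpha stimulation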;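 for inhibition: signal is the nuclear over cytoplasmic p65 intensity ratio per well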); conditions: HUVEC TNFa-induced p65 nuclear translocation; cell count: measured here: nuclei count (cytotoxicity indicator), at 2.08 µM; inhibition: at 2 µM, stronger effect = higher value, 0% TNFa-plus-vehicle, 100% no-TNFa wells
# [2] = inhibitors of E-selectin induction by TNFa, primary screen, imaging, HUVEC, immunofluorescence, MLSMR starter and 10KST1 sets (AID 487;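 active = visually confirmed hit in the image check and inhibition above 20%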;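 for inhibition: signal is fraction of cell area covered by stained E-selectin grains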;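 for nuclei count: 100% = median nuclei count of all wells on the same plate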); conditions: HUVEC TNFalpha-induced E-selectin immunofluorescence imaging, at 2 µM; inhibition: stronger effect = higher value; nuclei count: measured here: cell number, toxicity
# [3] = DUSP6 inhibitors restoring Erk phosphorylation by chemical complementation, primary imaging in DUSP6-transfected HeLa (AID 609); conditions: HeLa MKP-3 transfected, phospho-Erk imaging KS statistic, at 10 µM, cells stimulated with TPA for 15 min;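 for inhibition: phospho-Erk level distribution per well compared with pooled transfected vehicle control wells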
# [4] = molecular target: Dual specificity protein phosphatase 6 (Homo sapiens) (UniProt Q16828); experiment: as above; conditions: HeLa MKP-3 transfected, phospho-Erk imaging KS statistic; at 10 µM; stronger effect = higher value; cells stimulated with TPA for 15 min
# Sequence of Dual specificity protein phosphatase 6 (Homo sapiens) (Q16828 whole entry, looked up): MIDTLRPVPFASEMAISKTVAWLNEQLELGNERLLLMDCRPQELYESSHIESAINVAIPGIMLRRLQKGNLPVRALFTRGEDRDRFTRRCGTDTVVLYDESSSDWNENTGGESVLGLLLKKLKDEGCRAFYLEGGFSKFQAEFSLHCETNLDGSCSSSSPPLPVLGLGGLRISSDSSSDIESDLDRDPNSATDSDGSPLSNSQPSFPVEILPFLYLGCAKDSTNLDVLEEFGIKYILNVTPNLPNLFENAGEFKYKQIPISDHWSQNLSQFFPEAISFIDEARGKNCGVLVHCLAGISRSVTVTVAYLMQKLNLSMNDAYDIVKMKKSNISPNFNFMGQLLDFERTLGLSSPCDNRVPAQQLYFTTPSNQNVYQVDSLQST
# [5] = molecular target: Voltage-gated potassium channel subunit beta-2 (Rattus norvegicus) (UniProt P62483); experiment: KvBeta enzyme negative modulators, primary screen, biochemical, NADPH fluorescence (AID 622;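 active = fluorescence slope higher than the sample average by over 3 SD, cut at about -0.22 in these data, passing the limit was not always enough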;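 note: slope of raw intensity against log time taken from 70 to 1610 s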); conditions: recombinant KvBeta, 4-cyanobenzaldehyde reduction, at 10 µM, stronger effect = higher value
# Sequence of Voltage-gated potassium channel subunit beta-2 (Rattus norvegicus) (P62483 whole entry, looked up): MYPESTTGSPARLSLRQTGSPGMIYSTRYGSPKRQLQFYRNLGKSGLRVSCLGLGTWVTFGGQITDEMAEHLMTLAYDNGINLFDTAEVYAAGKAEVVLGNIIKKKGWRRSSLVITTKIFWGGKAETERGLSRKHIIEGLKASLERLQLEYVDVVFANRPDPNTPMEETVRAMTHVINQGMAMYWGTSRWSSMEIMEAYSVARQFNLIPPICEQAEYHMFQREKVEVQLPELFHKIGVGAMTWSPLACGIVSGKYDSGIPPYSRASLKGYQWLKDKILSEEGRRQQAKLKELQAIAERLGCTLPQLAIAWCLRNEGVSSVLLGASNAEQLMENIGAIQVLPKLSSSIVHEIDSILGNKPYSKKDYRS
# [6] = molecular target: Voltage-gated potassium channel subunit beta-2 (Rattus norvegicus) (UniProt P62483); experiment: KvBeta positive modulators, primary screen, biochemical, NADPH fluorescence (AID 623;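 active = NADPH fluorescence slope more negative than the mean of all samples by about 3 SD, 99.7% confidence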;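 note: fluorescence intensity change per second fitted from 20 to 320 s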); conditions: Recombinant KvBeta, NADPH fluorescence decrease slope, 10 min; at 10 µM; stronger effect = lower value
# [7] = molecular target: Alpha-2C adrenergic receptor (Homo sapiens) (UniProt P18825); experiment: modulators of alpha2C/GIRK thallium flux, primary screen, cell-based, HEK293 alpha2C/GIRK1/2 (AID 624;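 active = fluorescence slope after compound addition differing from the mean of all screened samples at 99.7% confidence, in either direction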;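 note: slope of fluorescence ratio to pre-addition baseline per second over 15 to 24 s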); conditions: thallium flux BTC fluorescence, at 10 µM, actives lie on both sides
# Sequence of Alpha-2C adrenergic receptor (Homo sapiens) (P18825 whole entry, looked up): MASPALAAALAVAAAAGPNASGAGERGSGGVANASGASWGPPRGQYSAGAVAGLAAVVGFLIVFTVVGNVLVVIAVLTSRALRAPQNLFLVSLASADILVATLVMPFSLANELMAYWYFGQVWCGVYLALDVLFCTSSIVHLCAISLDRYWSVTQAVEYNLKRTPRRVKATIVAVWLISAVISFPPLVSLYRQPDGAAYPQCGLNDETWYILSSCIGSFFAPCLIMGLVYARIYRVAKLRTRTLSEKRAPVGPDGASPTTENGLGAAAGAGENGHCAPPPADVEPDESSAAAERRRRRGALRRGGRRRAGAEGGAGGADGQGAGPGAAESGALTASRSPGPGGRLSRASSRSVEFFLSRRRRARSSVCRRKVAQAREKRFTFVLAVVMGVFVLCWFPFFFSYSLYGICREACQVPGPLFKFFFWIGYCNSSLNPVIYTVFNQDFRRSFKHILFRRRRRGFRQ
# [8] = inhibitors of larval lipid processing in zebrafish, primary screen, whole organism, PED6 fluorescence, gall bladder and intestine (AID 686;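 active = a full or partial loss of lipid-probe fluorescence in the fish gall bladder, intestine or both, judged by eye; inactive = no fluorescence loss, or compound toxic to the fish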;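 note: larvae 5 to 7 days old with five fish per well; signal comes from phospholipase A2 cleavage of quenched PED6 carried via bile; overnight exposure to compound and PED6 before scoring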); conditions: Zebrafish larvae PED6 lipid processing, fluorescence scoring; screened at 20 µM (by protocol)
# In short: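 system = live zebrafish larvae aged 5-7 days, whole organism | probe or stimulus = ingested quenched lipid PED6 at 100 nM | doses = 20 µM single dose | timing = overnight exposure | detection = fluorescence microscopy with visual scoring of gall bladder and intestine | read-out = visual per-well fluorescence inhibition score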
# [9] = inhibitors of Chlamydomonas gravitaxis, primary screen, whole organism, Chlamydomonas reinhardtii, WT vs cilia-less mutant, absorbance, 96-well (AID 463189;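 active = inhibition at or above 50% relative to wild type and mutant plate controls; inactive = inhibition below 50%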;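 note: 0% = wild type cc124 cells in DMSO and 100% = ciliumless bld1 mutant cells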); conditions: OD600 absorbance, 2 days, at 10 µM, stronger effect = higher value
# [10] = measured here: cell density z-score
# [11] = measured here: nuclear c-Myc green intensity z-score
# [12] = measured here: nuclear pErk red intensity z-score, stronger effect = higher value
SMILES,cell count [1],inhibition [1],inhibition [2],nuclei count [2] [%],"z-score [3, 10]","z-score [3, 11]","z-score [3, 12]",inhibition [4],fluorescence slope [5],NADPH fluorescence slope [6],slope [7],outcome [8],inhibition [9]
CCc1c(C(=O)O)[nH]c2ccc(Br)cc12,581,-1.8% (inactive),-21.7% (inactive),171,-0.258,-0.825,2.03,-7.01% (inactive),-0.367 (inactive),-5.4e-05 (inactive),0.00495 (inactive),inactive,-2.83% (inactive)
Cc1ccc(-c2ccccc2NC(=O)C2C3C=CC(C3)C2C(=O)O)o1 (stereo unspecified),553,-2.2% (inactive),-4.5% (inactive),154,0.45,-0.671,-0.083,14% (inactive),-0.352 (inactive),5.5e-06 (inactive),0.00466 (inactive),inactive,7.64% (inactive)
CCCCCc1ccc(-c2ccc(=O)[nH]n2)cc1,455,-1.5% (inactive),-85% (inactive),107,1.16,-0.256,-1.03,15.1% (inactive),-0.516 (inactive),-2.1e-05 (inactive),0.00535 (inactive),inactive,-28.2% (inactive)
CCCCCCn1cc(C(=O)O)c(=O)c2ccccc21,426,-5.3% (inactive),-95% (inactive),158,-1.56,1.61,1.42,-7.28% (inactive),-0.402 (inactive),-1.4e-06 (inactive),0.00525 (inactive),inactive,-8.24% (inactive)
CN(C)S(=O)(=O)Nc1ccc(NS(=O)(=O)N(C)C)c(S(=O)(=O)c2ccccc2)c1,341,-11.9% (inactive),-131% (inactive),99.4,-0.765,0.48,-2.08,7.73% (inactive),-0.495 (inactive),-0.000114 (inactive),0.00381 (inactive),inactive,-7.02% (inactive)
COc1cccc(CNc2ccc(Br)cn2)c1O,544,-3.4% (inactive),-2.4% (inactive),167,-0.809,-0.901,-0.106,3.5% (inactive),-0.316 (inactive),1.4e-05 (inactive),0.00431 (inactive),inactive,6.48% (inactive)
CCOC(=O)c1c(C)n(C)c2ccc(OC)c(NC(=O)CN3CCSCC3)c12,331,-7.1% (inactive),35.2% (inactive),91.7,-1.52,-0.0806,1.39,5.42% (inactive),-0.449 (inactive),-1.5e-05 (inactive),0.0065 (inactive),inactive,37% (inactive)
COc1cccc(C2/C(=C(/O)c3cnn(-c4ccccc4)c3C)C(=O)C(=O)N2CCN(C)C)c1 (stereo unspecified),510,-2.9% (inactive),-176% (inactive),132,0.354,-0.911,0.0449,-8.76% (inactive),-0.551 (inactive),-7.2e-05 (inactive),0.00551 (inactive),inactive,7.34% (inactive)
N/C(CCN1CCOCC1)=N/O,570,-20.6% (inactive),11.7% (inactive),147,0.759,-0.712,0.254,22.7% (inactive),-0.445 (inactive),-1.6e-05 (inactive),0.00517 (inactive),inactive,17.7% (inactive)
COc1cccc(Cn2c(NCC(C)C)nc3c2c(=O)n(C)c(=O)n3C)c1,341,3.2% (inactive),-77.7% (inactive),127,-0.509,0.441,1.11,-0.624% (inactive),-0.385 (inactive),4.1e-05 (inactive),0.00489 (inactive),inactive,-12.8% (inactive)
CCOC(=O)c1c(C)n(C)c2ccc(OC)c(NC(=O)CN3CCCCC3)c12,343,-2.7% (inactive),-15% (inactive),132,-1.53,-1.22,2.07,-6.59% (inactive),-0.46 (inactive),-0.000136 (inactive),0.00641 (inactive),inactive,-10.1% (inactive)
Cc1nc2n[nH]c(N)c2c2c1COC(C)(C)C2,674,-22.2% (inactive),-454% (inactive),178,0.565,-1.79,-0.0762,5.57% (inactive),-0.516 (inactive),-0.000106 (inactive),0.00411 (inactive),inactive,3.25% (inactive)
